# Bioassay records (PubChem BioAssay)
# Shown is part of a subset that was picked to be rich in hits.
# Insulin prom act – activators of insulin promoter-driven GFP, primary screen, imaging, TRM-6 cells, eGFP reporter, cell count | hit rate 0.81% among 130,000 | AID 1296, 2008 | plate-scaled: unstimulated 0, stimulated control 100 | activation, % at 2 µM;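 active = activation at 2 µM above a set limit, confirmed on inspection of the cell images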;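 also: share of cells whose green reporter signal exceeds an intensity cutoff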
#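 Test system: human fetal islet-derived TRM-6 cells with tamoxifen-inducible insulin promoter–eGFP reporter. Compound dosing: 2 µM final, single concentration. Incubation: tamoxifen pre-incubation 15 h overnight, then compound exposure 48 h at 37 °C. Signal: fixed-cell fluorescence microscopy, eGFP plus Hoechst.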
# An asterisk follows results filed as active.
SMILES,Insulin prom act
CCOC(=O)C1=C(c2ccccc2)OC(N)=C(C#N)C1c1cccnc1 (configuration not stated),-6.7
CCn1c(SCC(=O)Nc2cc(C)on2)nnc1-c1cccs1,-6.7
Cc1cc(Cl)cc(Cl)c1OCCOc1cccc2cccnc12,83.9*
CSCCC(NC(=O)CCN1C(=O)c2ccccc2C1=O)C(=O)O (configuration not stated),6.4
CN(CC(=O)Nc1cccc2c1CCCC2)S(=O)(=O)c1ccccc1,3.2
Cc1c(OCc2ccccc2)c(=O)ccn1Cc1ccc(Cl)cc1,6.5
Cc1ccc(CS(=O)(=O)c2ncn[nH]2)cc1,9.5
OCCNc1c2ccccc2nc2c(F)c(F)c(F)c(F)c12,180.6
O=C(O)CC12CC3CC(C1)CC(n1cncn1)(C3)C2,0.0
CCC(C)(C)NC(=O)C(c1ccccc1)N(Cc1cccs1)C(=O)Cn1nnc2ccccc21 (configuration not stated),-4.8
CCOc1ccc(NCc2ccccc2OCc2cccc(F)c2)cc1,9.1
COc1ccc(CNC(=O)CSc2nnc(C(F)(F)F)n2C)cc1,0.0
CCN1/C(=C/c2ccc3cc(C)ccc3[n+]2CC)Sc2ccccc21,170.3
N#C/C(=C\c1cc([N+](=O)[O-])c(N2CCOCC2)cc1N1CCOCC1)c1nc2ccccc2[nH]1,-9.1
Cc1ccc(OCC(=O)Nc2cc(S(=O)(=O)N3CCCCC3)ccc2C)c([N+](=O)[O-])n1,-9.7
CC(=O)Nc1nc2ccccc2n1CCN1CCOCC1,2.8
Cc1ccc(CNc2ccc3c(c2)OCO3)cc1,440.5*
Nn1cnnc1SCC(=O)Nc1ccc2c(c1)OCO2,9.1
O=C(CSc1ccccn1)C12CC3CC(CC(C3)C1)C2,5.9
CCCCOc1ccccc1C1C(C(N)=O)=C(C)Nc2nnnn21 (configuration not stated),493.3*
Cc1cc(Nc2ccccc2)n(C(=O)c2ccccc2)n1,6.5
CN1/C(=C\C=C2/C(=O)Oc3ccccc3C2=O)C(C)(C)c2ccccc21,222.6*
O=C(COc1ccc(Cl)cc1)N1CCN(C(=O)c2cccs2)CC1,-7.1
COc1ccc(C2Nc3ccccc3C(=O)N2c2ccccc2)cc1COc1ccccn1 (configuration not stated),220.0*
O=C1CCC(C(=O)NC2(C(=O)NC3CCCCC3)CCCCC2)N1 (configuration not stated),-81.8
SMILES,Insulin prom act
C=CCOC(=O)C1=C(C)Nc2nnnn2C1c1ccc(OC)cc1OC (configuration not stated),2.8
CCn1c(SCC(=O)Nc2ccc(S(=O)(=O)Nc3ccccn3)cc2)nnc1-c1ccncc1,569.2*
C=CCN1C(=O)C(CC(=O)Nc2ccccc2)SC1=Nc1c(C)n(C)n(-c2ccccc2)c1=O (configuration not stated),-2.6
Cc1nc([N+](=O)[O-])c(Sc2nc3ccc([N+](=O)[O-])cc3[nH]2)n1Cc1ccccc1,3.8
COc1ccc(S(=O)(=O)N(C)CC(=O)Nc2c(F)cccc2F)cc1,7.9
Cc1c2ccccc2nc2c(F)c(NCCO)c(F)c(F)c12,112.1
COc1ccccc1OCc1ccc(C(=O)NC(C)(C)C)o1,50.0
O=C(Nc1ccc(F)c(F)c1)c1ccco1,-7.1
Cc1ccc(S(=O)(=O)Nc2c(C)n(C)n(-c3ccccc3)c2=O)cc1C(=O)NCc1ccccn1,142.9*
CN(C(=O)COC(=O)CNC(=O)c1ccc(Cl)cc1Cl)c1ccccc1,0.0
COc1ccc(/C=C(/NC(=O)c2ccco2)C(=O)N2CCCC2=O)cc1,-9.5
CCn1c(CNC(=O)c2cccs2)nnc1SCC(=O)Nc1ccc(Cl)cc1,650.0*
CCOC(=O)C1=C(N)Oc2ccc3ccccc3c2C1c1cccnc1 (configuration not stated),564.3*
CC(C)CNC(=O)c1cccc(NC(=O)C2CCCO2)c1 (configuration not stated),437.9*
CCOC(=O)/C=c1\s/c(=C\c2ccc3cc(OC)ccc3c2)c(=O)n1CC(=O)NCc1ccc2c(c1)OCO2,335.3*
CCOc1cc2c(cc1C(C)(C)C)NC(=O)CS2,188.4
N#Cc1c(N)nc2c(c1-c1ccncc1)CCCC2,0.0
Cc1c(Cl)c([N+](=O)[O-])nn1Cc1ccc(C(=O)Nc2ccc(Cl)cn2)o1,3.2
CC1(C)CC(=O)C2=C(C1)Nc1cc3c(cc1C2c1ccc(F)cc1)OCO3 (configuration not stated),100.0*
Cc1sccc1C1C(C#N)=C(N)SC(N)=C1C#N,276.2
CCc1ccc(C(C(=O)NC(C)(C)CC)N(Cc2ccco2)C(=O)Cn2nnc3ccccc32)cc1 (configuration not stated),359.5
Cc1ccc(-n2nnnc2SCC(=O)N2CCCCC2)cc1,2.9
COC(=O)CN1C(=O)S/C(=C/c2cc(C)n(C)c2C)C1=O,-3.8
COc1cc(C(=O)NCCC(=O)NC2CCCCCCC2)cc(OC)c1OC,-7.7
CNC(=S)NNC(=O)COc1ccc(C)c(C)c1,-3.7
SMILES,Insulin prom act
CCn1c(SCC(=O)Nc2ccc(C(=O)OC)cc2)nc2cccnc21,126.7
CCCOC(=O)Nc1c(C)cccc1C(C)C,-8.3
C/C(=N/NS(=O)(=O)c1ccc(C)cc1)c1ccc(NC(=O)C(F)(F)F)cc1,6.7
CCN(Cc1ccccc1)C(=O)C(C)OC(=O)c1cc(S(=O)(=O)Nc2c(C)n(C)n(-c3ccccc3)c2=O)ccc1C (configuration not stated),107.1
COC(=O)c1ccc(C(=O)OC)c(NC(=O)COC(=O)C2CC2C)c1 (configuration not stated),9.9
O=c1cc(CNc2cc(Cl)ccc2Cl)nc2sccn12,0.0
O=C(O)CC(SCc1ccc(C(=O)O)o1)C(=O)O (configuration not stated),75.7*
O=C(CSc1nnc(-c2ccc(O)cc2)n1Cc1ccco1)c1ccccc1,77.4*
CC(=O)N(c1ccc(Cl)cc1)c1c[nH]c2ccccc12,-72.2
CCN1C(=O)/C(=C\C=C2/C=CC=CN2CC)SC1=S,-3.1
O=C(NC(=S)Nc1nc2ccccc2s1)c1cccs1,-7.4
O=C(Oc1ccc2cc(Br)ccc2c1)c1cccnc1,-3.3
C=CC[N+](C)(C)C/C(Cl)=C(\Cl)c1ccccc1,-71.4
CCOc1cccc(N2C(=O)CC(N3CCN(c4ccc(S(=O)(=O)CC)cc4)CC3)C2=O)c1 (configuration not stated),80.0*
COc1ccccc1C(=O)NNC(=O)c1nn(Cc2ccccc2)c(=O)c2ccccc12,-80.5
CCC1(C)Cc2ccccc2C(=S)N1 (configuration not stated),-8.7
CCCCCCCC(=O)NC(Nc1ccc(S(N)(=O)=O)cc1)C(Cl)(Cl)Cl (configuration not stated),3.2
COc1ccc(C(=O)N2CCc3ccccc32)cc1,-6.5
Cc1ccc(-c2ccc(CCC(=O)O)n2CC(=O)O)cc1,-3.6
COc1ccc(CCNC(=O)C2CCN(S(C)(=O)=O)CC2)cc1,8.6
Cc1ccccc1NC(=O)OCc1cccnc1Sc1ccc(Cl)cc1,0.0
CC1=C(C(=O)Nc2ccc(F)cc2)C(c2ccc(C)o2)C2=C(CC(C)(C)CC2=O)N1 (configuration not stated),295.8
COc1ccc(C2Nc3ccccc3C(=O)N2Cc2ccccc2)cc1CSc1ccccn1 (configuration not stated),6.7
CCn1c(SCC(=O)NC2CCCc3ccccc32)nnc1-c1ccncc1 (configuration not stated),-6.7
Cc1cc(NC(=O)c2ccc(NC(=O)CC(C)C)cc2)no1,523.1*
